CHT inh: human CHT choline transport inhibition. Q9GZV3. CHT-expressing cells, membrane potential dye, choline response; active compounds read low. B-score at 10 µM. actives 0.86% (n = 310,000). AID 488975;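 active = B-score over 3 SD under the library average, and starting fluorescence ratio not unusually high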;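 note: choline stimulus applied at its EC90 after an EC20 pre-addition; B-score computed on integrated fluorescence ratio after choline addition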
Target sequence (Q9GZV3 whole entry, looked up): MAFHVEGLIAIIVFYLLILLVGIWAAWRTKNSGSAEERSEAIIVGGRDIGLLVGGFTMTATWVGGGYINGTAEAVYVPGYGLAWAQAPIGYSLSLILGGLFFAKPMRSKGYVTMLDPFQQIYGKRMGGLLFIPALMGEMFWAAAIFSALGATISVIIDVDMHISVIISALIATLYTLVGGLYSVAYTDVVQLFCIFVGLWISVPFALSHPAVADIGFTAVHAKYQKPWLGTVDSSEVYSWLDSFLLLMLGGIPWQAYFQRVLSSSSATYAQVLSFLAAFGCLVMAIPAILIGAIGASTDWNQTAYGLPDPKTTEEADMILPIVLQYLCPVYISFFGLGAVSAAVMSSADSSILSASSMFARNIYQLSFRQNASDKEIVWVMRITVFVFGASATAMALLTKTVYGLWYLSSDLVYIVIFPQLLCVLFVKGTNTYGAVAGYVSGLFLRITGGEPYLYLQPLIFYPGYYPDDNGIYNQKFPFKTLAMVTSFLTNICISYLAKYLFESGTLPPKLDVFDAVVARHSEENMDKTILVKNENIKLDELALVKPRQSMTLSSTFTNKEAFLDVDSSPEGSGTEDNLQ
VIM-2 inhibitor: blocks Pseudomonas aeruginosa VIM-2 metallo-beta-lactamase; purified VIM-2, nitrocefin hydrolysis, epi-absorbance fluorescence; inhibition, % at 5.6 µM; actives 0.89% (n = 290,000); AID 1527;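 active = inhibition above the mean of all tested compounds plus 3 SD, cutoff set per screening run, cut at about 7.5% in these data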;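 note: red hydrolysis product quenches plate fluorescence so inhibitors raise well fluorescence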
CHT allo act: human CHT allosteric activation | CHT-expressing cells, membrane potential dye, choline EC20; active compounds read high; LV-AA mutant CHT in HEK293 cells | B-score at 10 µM | actives 0.49% (n = 310,000);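 active = initial fluorescence not abnormally high and integrated response B-score, plate-corrected, over 3 SD above library mean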
IMP-1 inhibitor: blocks Pseudomonas aeruginosa IMP-1 metallo-beta-lactamase | purified IMP-1, nitrocefin hydrolysis, epi-absorbance fluorescence | inhibition, % at 5.6 µM | actives 0.45% (n = 290,000);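 active = inhibition above the mean plus 3 SD of all compounds in the same screening run, cut at about 4.5% in these data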
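Assay system: purified recombinant IMP-1 beta-lactamase. Input: IMP-1 0.2 nM before substrate addition. Buffer or medium: Zinc- and detergent-supplemented HEPES buffer, pH 7.1. Schedule: 25 °C, 15 min preincubation, 25 min reaction. Signal: Epi-absorbance fluorescence, 480 nm excitation, 530 nm emission. Evaluation: percent inhibition from optical density relative to buffer-blank wells.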
ANO1 block: blocks the mouse calcium-activated chloride channel TMEM16A; actives 1.2% (n = 310,000); HEK293 TMEM16A/YFP iodide influx fluorescence, ionomycin; AID 588511; normalized B-score (activity score, 25-100; higher = stronger inhibition) at 10 µM;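 active = ratio plate-corrected score three or more library SD toward inhibition, starting fluorescence score within five deviations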;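 note: score derived from kinetic fluorescence span divided by baseline fluorescence per well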
ANO1 activ: mouse TMEM16A channel activation, primary screen; Q8BHY3; HEK293 TMEM16A/YFP-H148Q/I152L, iodide quench fluorescence; active compounds read low; B-score at 10 µM; actives 0.3% (n = 340,000); AID 623877;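 active = fluorescence-ratio B-score plate-corrected deviation score at least 3 library SD below zero, with starting fluorescence score within 5 deviations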;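 note: channel opened by trigger with iodide after compound preincubation; score built on the fluorescence ratio of max minus min over baseline; more negative score means more quench and so TMEM16A activation or potentiation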
CHT activ conf: human CHT activation, confirmatory screen | activation, % at 10 µM | actives 91% (n = 2,500) | shares compounds with CHT allo act | CHT-expressing cells, membrane potential dye fluorescence (FDSS); % of choline EC20–EC90 response window; HEK293 expressing CHT LV-AA mutant; choline added at its EC20 | AID 504833;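 active = primary screen active, with duplicate mean activation above negative control mean plus 3 SD, cut at about 11% in these data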
HEK293 MP dye: CHT activator counter-screen hit in parental HEK293 cells; shares compounds with CHT allo act; membrane potential dye fluorescence (FDSS); measured after EC20 choline addition; ratio readout change at 10 µM, hits read low; actives 62% (n = 2,500); AID 623908;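 active = duplicate-averaged ratio beyond 3 SD from buffer wells, up or down, though filed actives are nearly all decreases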
Of the large screens only hits and unclear results are named; the others gave an inactive call (follow-up assays come after a bar, where shown). Most compounds without a hit are left out; they make up all but 3.4% or so of the library.

COCCCn1c(SCC(=O)Nc2ccc(C)cc2)nc2ccccc2c1=O	none
COc1ccc(NC(=S)N(C(C)C)C2CCN(C(C)C)CC2)cc1Cl	none (no result: ANO1 activ)
COc1ccc(C(=O)c2c3ccccc3[n+]([O-])n2CCCN)cc1	none (no result: VIM-2 inhibitor, IMP-1 inhibitor)
COC(=O)c1cc(C(=O)N2CCN(c3cccc(Cl)c3)CC2)cc([N+](=O)[O-])c1	CHT allo act 7.6 | CHT activ conf 33 | HEK293 MP dye inactive
CCCCC[C@H](O)/C=C/[C@H]1C=CC(=O)[C@@H]1C/C=C\CCCC(=O)O	none (no result: CHT inh, CHT allo act, ANO1 block, ANO1 activ)
N=c1c2c(n(Cc3ccc(Br)cc3)c3c1CCC3)CCCC2	none
Cc1c(Br)c([N+](=O)[O-])nn1CC(=O)N1CCN(C23CC4CC(CC(C4)C2)C3)CC1	none
NC(N)=NC(=O)c1nc(Cl)c(N2CCCCCC2)nc1N	none (no result: VIM-2 inhibitor, IMP-1 inhibitor) | CHT activ conf 42 | HEK293 MP dye -22
C=CCN1CCN(C(c2cc(OC)ccc2OC)c2nnnn2CC2CCCO2)CC1 (configuration not stated)	CHT allo act 6.3 | CHT activ conf 16 | HEK293 MP dye inactive
COc1ccc(-c2csc(NC(=O)CSc3nc(C)cs3)n2)cc1	none
O=C(C1CCN(CC2CC=CCC2)CC1)N(CCc1ccccc1)Cc1ccccc1 (configuration not stated)	none | CHT activ conf inactive | HEK293 MP dye inactive
CC(NCc1cc(Br)ccc1OCC(N)=O)C12CC3CC(CC(C3)C1)C2 (configuration not stated)	CHT allo act 10.8 | CHT activ conf 23.4 | HEK293 MP dye inactive
Cc1cc2ccccc2n1CCNC(=O)C1CCCC1	none | CHT activ conf inactive | HEK293 MP dye inactive
COc1ccccc1NC(=O)CNC(c1ccccc1)c1ccccc1	CHT allo act 7.5 | CHT activ conf 44 | HEK293 MP dye inactive
Cc1cc(Nc2cccc([N+](=O)[O-])c2)c2cccc(C)c2n1	none | CHT activ conf 42 | HEK293 MP dye -52
O=C1SCCN1N=Cc1ccc([N+](=O)[O-])o1	none (no result: CHT inh, VIM-2 inhibitor, CHT allo act, IMP-1 inhibitor, ANO1 block)
CCOC(=O)c1c(CN2CCN(C)CC2)n(C)c2cc(Br)c(OC)cc12	none | CHT activ conf 39 | HEK293 MP dye -55
Cc1cccn2c(CN3CCNC(=O)CC3)c(C(=O)N(C)CCc3ccccc3)nc12	none | CHT activ conf inactive | HEK293 MP dye inactive
Cc1nn(C)c(C)c1CN(C)S(=O)(=O)c1ccc(F)cc1	none
O/N=C/c1cc(Br)ccc1OCc1ccc(F)cc1	none
CC(C)CC[n+]1ccccc1/C=C/c1ccc(N(C)C)cc1	CHT allo act 12 | CHT activ conf 60 | HEK293 MP dye inactive
CSC1=Nc2sc3c(c2C2=NCCN12)CC(C)(C)OC3	none (no result: CHT inh, VIM-2 inhibitor, CHT allo act, IMP-1 inhibitor, ANO1 block)
CC(=O)N1CCOc2ccc(S(=O)(=O)N3CCC(C(=O)NCc4ccc(C)cc4)CC3)cc21	none
Clc1ccc(CN2C3=NCCN3c3ccccc32)cc1Cl	none | CHT activ conf 23 | HEK293 MP dye inactive
CCOC(=O)c1c(CN2CCNCC2)nc2ccc(Cl)cc2c1-c1ccccc1	none (no result: CHT inh, VIM-2 inhibitor, CHT allo act, IMP-1 inhibitor, ANO1 block)
Cc1c(OCc2ccc(C(=O)O)o2)ccc2c3c(c(=O)oc12)CCC3	none | CHT activ conf 38.9 | HEK293 MP dye -25.5
CCN1CCN(CCNC(=O)c2ccc(/C=C3/Sc4ccccc4N(Cc4cccc(Cl)c4)C3=O)cc2)CC1	none | CHT activ conf 17.3 | HEK293 MP dye -27.8
O=S(=O)(c1ccc(F)cc1)N1CCN(C(=S)NCC2CCCO2)CC1 (configuration not stated)	none (no result: VIM-2 inhibitor, IMP-1 inhibitor)
CC(C)n1cnc2c(Nc3cccc(Cl)c3)nc(NCCCO)nc21	none (no result: VIM-2 inhibitor, IMP-1 inhibitor) | CHT activ conf inactive | HEK293 MP dye inactive
O=C(O)c1ccc(S(=O)(=O)c2ccc3c(c2)C(=O)N(NC(=O)c2ccncc2)C3=O)cc1	none

Bioassay records from PubChem BioAssay.
